This passage reports IC50, TC25 and NT results from ChEMBL document CHEMBL1126132, “5,5-disubstituted hydantoins: syntheses and anti-HIV activity” (J Med Chem, 1992).

pIC50: −log10 of the molar value. Some results are limits rather than exact numbers.

Experiment [1] has as its system MT2. The experiment can be described thus: Inhibition of HIV-1 RF induced cytotoxicity in MT-2 cells; Inactive. It counts as functional, cell-based. The essentials:
(§1)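 MT-2 cells at 5×10^3 per well were infected with HIV-1 RF at MOI 0.005, chosen to give complete killing at 6 days. Triplicate wells received five half-log dilutions from 100 μM. After 6 days at 37 °C, XTT colorimetry gave viability. IC50 is the minimum concentration reducing CPE by 50%, calculated by semilog regression.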

The subject of experiment [2] is CCRF-CEM. The experiment can be described thus: Compound was tested for antiviral activity by measuring its ability to inhibit HIV induced virus production in CEM cells. It counts as functional, Homo sapiens.
In experiment [3] the test system is Human immunodeficiency virus type 1 (RF/HAT ISOLATE). Briefly: Inhibition of HIV-1 RF viral production in MT-2 cells. The experiment is classed as functional, Human immunodeficiency virus 1, MT2.
Experiment [4] concerns CCRF-CEM. The experiment can be described thus: Compound was tested for antiviral activity by measuring its ability to inhibit HIV induced cell killing in CEM cells. It counts as functional, cell-based. Conditions: Homo sapiens. The method, boiled down: (§2)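 CEM cells at 5×10^3 per well were infected with HIV-1 RF at MOI 0.01, chosen to give complete cell killing by day 6. Five serial half-log dilutions starting at 100 μM were tested in triplicate. After 6 days at 37 °C, viability was read by XTT. IC50 is the minimum concentration inhibiting CPE by 50%, from semilog regression curve fitting.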

Experiment [5] concerns CCRF-CEM. The experiment can be described thus: Inhibition of HIV-1 RF induced cytotoxicity in CEM cells; Inactive. It counts as functional, cell-based. The method, boiled down:
as §2

Experiment [6] deals with MT2. The experiment can be described thus: Compound was tested for antiviral activity by measuring its ability to inhibit HIV induced virus production in MT-2 cells; NT indicates nontoxic uM. The experiment is classed as functional, cell-based. The essentials:
(§3)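 Cytotoxicity was measured in uninfected cells with drug, in CEM or MT-2 at 5×10^3 per well. There were five half-log dilutions up to 100 μM, the highest concentration, in triplicate. Cells were incubated 6 days at 37 °C and viability was read by XTT. TC25 is the minimum concentration cutting viability by 25%; NT means nontoxic up to 100 μM.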

The subject of experiment [7] is CCRF-CEM. The experiment can be described thus: Compound was tested for antiviral activity by measuring its ability to inhibit HIV induced virus production in CEM cells; NT indicates nontoxic uM. It counts as functional, cell-based. Conditions: Homo sapiens. The method, boiled down: as §3
Experiment [8] concerns MT2. Briefly: Compound was tested for antiviral activity by measuring its ability to inhibit HIV induced cell killing in MT-2 cells. The settings on record: Homo sapiens. It counts as functional, cell-based. The method, boiled down: as §1

`COc1ccc(CSCC2(CSCc3ccc(OC)cc3)NC(=O)NC2=O)cc1`: in the experiment with MT2 [1], the IC50 result was “Nontoxic up to 100uM”. Besides, the TC25 (in the experiment on CCRF-CEM [2]; in experiment [3]) was 6 µM each time. The pIC50 with CCRF-CEM [4] was 4.64.

For the molecule `O=C1NC(=O)C(CS)(CSCc2ccccc2)N1` (configuration not stated), the results for the TC25 (in the experiment on CCRF-CEM [2]; in experiment [3]) were 34 µM and 50 µM, respectively. For the same molecule, the IC50 result in the experiment with CCRF-CEM [5] was “Nontoxic up to 100uM”.

For `O=C1NC(=O)C(CSc2ccncc2)(CSc2ccncc2)N1`, the IC50 entry in the experiment on MT2 [1] and in the experiment on CCRF-CEM [5] was “Nontoxic up to 100uM” throughout. Moreover, in the experiment with MT2 [6], the NT result is “Nontoxic up to 100uM”. Also, the TC25 result with CCRF-CEM [7] is “Nontoxic up to 100uM”.

As for `O=C1NC(=O)C(CSCc2ccc(Br)cc2)(CSCc2ccc(Br)cc2)N1`, the IC50 result in the experiment with MT2 [1] and in the experiment on CCRF-CEM [5] was “Nontoxic up to 100uM” in each case. In addition, the TC25 worked out at 16 µM in the experiment on CCRF-CEM [2] and 7 µM in experiment [3].

Take `O=C1NC(=O)C(CSC(=O)c2ccccc2)(CSC(=O)c2ccccc2)N1`: in the experiment with MT2 [1], the IC50 result is on record as “Nontoxic up to 100uM”. The values for the TC25 (in the experiment on CCRF-CEM [2]; in experiment [3]) were 31 µM and 5 µM, respectively. Further, the pIC50 in the experiment on CCRF-CEM [4] is 5.15.

As to `COC(=O)c1ccc(CSCC2(CSCc3ccc(C(=O)OC)cc3)NC(=O)NC2=O)cc1`, the IC50 entry in the experiment on MT2 [1] and in the experiment with CCRF-CEM [5] was “Nontoxic up to 100uM” each time. Besides, the TC25 in the experiment with CCRF-CEM [2] turned out to be 25 µM; in experiment [3], 10 µM.

Consider `Nc1ccc(CSCC2(CSCc3ccc(N)cc3)NC(=O)NC2=O)cc1`, for which the values for the TC25 (in experiment [3]; in the experiment on CCRF-CEM [7]) were 16 µM and “Nontoxic up to 100uM”, respectively. Also, the pIC50 was 4.06 in the experiment with CCRF-CEM [4] and 5.22 with MT2 [8].

With `O=C1NC(=O)C(COCc2ccccc2)(COCc2ccccc2)N1`, the IC50 entry with MT2 [1] and with CCRF-CEM [5] was “Nontoxic up to 100uM” each time. Also, the TC25 was >100 µM in the experiment with CCRF-CEM [2] and 87 µM in experiment [3].

`O=C1NC(=O)C(CSCc2ccc(C(=O)O)cc2)(CSCc2ccc(C(=O)O)cc2)N1`: the IC50 result with MT2 [1] and in the experiment on CCRF-CEM [5] was “Nontoxic up to 100uM” in each case. Moreover, the TC25 result with MT2 [6] and with CCRF-CEM [7] was “Nontoxic up to 100uM” in each case.

Turning to `O=C1NC(=O)C(CSCC2CCCCC2)(CSCC2CCCCC2)N1`, the IC50 entry with MT2 [1] and in the experiment with CCRF-CEM [5] was “Nontoxic up to 100uM” each time. The TC25 with CCRF-CEM [2] is 8 µM; in experiment [3], 12 µM.

For `O=C1NC(=O)C(CSCc2ccncc2)(CSCc2ccncc2)N1`, the IC50 result in the experiment on MT2 [1] is listed as “Nontoxic up to 100uM”. In addition, the TC25 in experiment [3] was 45 µM; in the experiment with CCRF-CEM [7], “Nontoxic up to 100uM”. In the experiment on CCRF-CEM [4], this molecule showed a pIC50 of 4.28.

On to `O=C1NC(=O)C(CSCc2ccccn2)(CSCc2ccccn2)N1`, for which the TC25 result with MT2 [6] (Homo sapiens) and in the experiment on CCRF-CEM [7] was “Nontoxic up to 100uM” throughout. Further, the pIC50 in the experiment with MT2 [8] was 4.09. Moreover, the IC50 entry with CCRF-CEM [5] is “Nontoxic up to 100uM”.

For the molecule `S=C1NC(=S)C(CSCc2ccccc2)(CSCc2ccccc2)N1`, the TC25 (with CCRF-CEM [2]; in experiment [3]) was 16 µM in each case. The IC50 entry in the experiment on CCRF-CEM [5] is reported as “Nontoxic up to 100uM”.

`O=C1NC(=O)C(CSCc2cccc3ccccc23)(CSCc2cccc3ccccc23)N1`: the IC50 result with MT2 [1] and in the experiment on CCRF-CEM [5] was “Nontoxic up to 100uM” throughout. Also, the TC25 result with MT2 [6] (Homo sapiens) and in the experiment on CCRF-CEM [7] was “Nontoxic up to 100uM” in each case.

With `O=C1NC(=O)C(CSCc2ccccc2)N1` (configuration not stated), the TC25 was determined as 5 µM in the experiment on CCRF-CEM [2] and 2 µM in experiment [3]. In addition, in the experiment with CCRF-CEM [5], the IC50 entry is on record as “Nontoxic up to 100uM”.

For `O=C1NC(=O)C(CSCCO)(CSCc2ccccc2)N1` (configuration not stated), the IC50 entry with MT2 [1] and in the experiment with CCRF-CEM [5] was “Nontoxic up to 100uM” throughout. Further, the TC25 result with MT2 [6] (Homo sapiens) and in the experiment with CCRF-CEM [7] was “Nontoxic up to 100uM” throughout.

Take `O=C1NC(=O)C(CSc2ccccc2)(CSc2ccccc2)N1`: the TC25 in the experiment with CCRF-CEM [2] was 64 µM; in experiment [3], 50 µM. Further, the IC50 result in the experiment on CCRF-CEM [5] is “Nontoxic up to 100uM”.

As for `O=C1NC(=O)C(CSCc2cccnc2)(CSCc2cccnc2)N1`, the IC50 entry with MT2 [1] and in the experiment on CCRF-CEM [5] was “Nontoxic up to 100uM” each time. Moreover, the TC25 result in the experiment with MT2 [6] (Homo sapiens) and with CCRF-CEM [7] was “Nontoxic up to 100uM” throughout.

On to `N#Cc1ccc(CSCC2(CSCc3ccc(C#N)cc3)NC(=O)NC2=O)cc1`, for which the IC50 result with MT2 [1] is reported as “Nontoxic up to 100uM”. Further, the figures for the TC25 (with CCRF-CEM [2]; in experiment [3]) were 15 µM and 8 µM, respectively. Further, the pIC50 in the experiment on CCRF-CEM [4] was 4.60.

Turning to `O=C1NC(=O)C(CSCc2ccc([N+](=O)[O-])cc2)(CSCc2ccc([N+](=O)[O-])cc2)N1`, the IC50 entry with MT2 [1] is “Nontoxic up to 100uM”. The TC25 in the experiment on CCRF-CEM [2] was found to be 9 µM; in experiment [3], 5 µM. This molecule showed a pIC50 with CCRF-CEM [4] of 4.72.

`O=C1NC(=O)C(CSCc2cccs2)(CSCc2cccs2)N1`: the IC50 entry with MT2 [1] and in the experiment on CCRF-CEM [5] was “Nontoxic up to 100uM” in each case. Also, the results for the TC25 (in experiment [3]; in the experiment with CCRF-CEM [7]) were 17 µM and “Nontoxic up to 100uM”, respectively.

`O=C1NC(=O)C(CS)(CS)N1`: the IC50 result with MT2 [1] was “Nontoxic up to 100uM”. Besides, the results for the TC25 (with CCRF-CEM [2]; in experiment [3]) were 3 µM and 0.8 µM, respectively. In the experiment with CCRF-CEM [4], this molecule had a pIC50 of 6.22.

As for `NC(CSCc1ccccc1)(CSCc1ccccc1)C(=O)O`, the IC50 entry in the experiment with MT2 [1] and in the experiment on CCRF-CEM [5] was “Nontoxic up to 100uM” throughout. For the same molecule, the TC25 in experiment [3] was 60 µM; in the experiment on CCRF-CEM [7] it was “Nontoxic up to 100uM”.

With `O=C1NC(=O)C(CSCc2ccccc2)(CSCc2ccccc2)N1`, the TC25 result in the experiment on MT2 [6] and in the experiment on CCRF-CEM [7] was “Nontoxic up to 100uM” each time. In the experiment on MT2 [8], this molecule had a pIC50 of 4.77. The IC50 entry with CCRF-CEM [5] is “Nontoxic up to 100uM”.
